pIC50: −log10 of the molar value. Calls of active or inactive are those of the source. The calls are words filed in the database; no cut-off is given here.
Legend:
[1] = Cytotoxicity against HUVEC assessed as cell viability at 40 uM after 48 hrs by MTT assay relative to control; assay type: cell-based; conditions: human, HUVEC cells; read-out: Activity
How it was run: (§1)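 Native (non-transfected) HUVECs were seeded at 1 × 10^4 cells/well on 0.1% gelatin in complete M199 for 24 h. They were then exposed to 1, 5, 10, 20 or 40 μM in serum-free M199 for 48 h at 37 °C. MTT was added for 3 h and formazan dissolved in 2-propanol. After centrifugation, supernatant absorbance was read at 570 nm and expressed as % of control. Three independent experiments in triplicate.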

Mus musculus [2] = test: Toxicity in VEGFA-stimulated mouse highly metastatic LLC cells xenografted C57BL/6 mouse assessed as reduction of body weight at 0.5 to 5 mg/kg, sc qd for 18 days; assay type: organism-based; parameters: dose 0.5-5 mg/kg, route subcutaneous; conditions: in vivo, 432 h
How it was run: (§2)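 C57BL/6 mice bearing sc right-flank VEGF-A-hm LLC tumours (1 × 10^6 cells) were dosed sc at 0.5 or 5 mg/kg from day 12 after inoculation, over the 18-day growth study. Animals were monitored for body weight loss, lethargy, hair loss and mortality.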

[3] = target: c-Jun N-terminal kinase, JNK (Homo sapiens) (UniProt P45983+P53779+P45984); test: Inhibition of VEGFA-stimulated JNK phosphorylation in HUVEC by Western blot analysis; assay type: cell-based
How it was run: (§3)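 VEGF-A-HUVECs exposed to 1, 5 or 10 μM were lysed with protease and phosphatase inhibitors (1 mM NaF, 1 mM Na3VO4). Lysates (10 μg/lane) were run on 10% SDS-PAGE and immunoblotted (1:1000) for phospho- and total ERK1/2, JNK and p38, detected by HRP-ECL.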

HUVEC [4] = test: Down regulation of COX2 expression in HUVEC at 5 to 20 uM after 24 hrs by Western blot analysis; assay type: functional, cell-based; conditions: Homo sapiens
[5] = Cytotoxicity against HUVEC assessed as cell viability at 10 uM after 48 hrs by MTT assay relative to control; assay type: cell-based; conditions: human, HUVEC cells; read-out: Activity; how it was run: as §1
[6] = test system: Lewis lung carcinoma cell line; test: Antitumor activity against VEGFA-stimulated mouse highly metastatic LLC cells xenografted in C57BL/6 mouse assessed as tumor growth inhibition at 0.5 mg/kg, […] relative to control; assay type: functional; conditions: sc, 432 h, route subcutaneous, read-out: TGI
HUVEC [7] = test: Down regulation of VEGFR2 expression in VEGFA-stimulated HUVEC at 5 to 20 uM after 24 hrs by Western blot analysis; assay type: functional, cell-based; conditions: Homo sapiens
HUVEC [8] = test: Down regulation of COX2 expression in VEGFA-stimulated HUVEC at 5 to 20 uM after 24 hrs by Western blot analysis; assay type: functional, cell-based; conditions: Homo sapiens
HUVEC [9] = test: Antiangiogenic activity against VEGFA-stimulated cell proliferation in HUVEC after 48 hrs by BrdU incorporation assay; assay type: functional, cell-based; conditions: Homo sapiens
Mus musculus [10] = test: Toxicity in VEGFA-stimulated mouse highly metastatic LLC cells xenografted C57BL/6 mouse assessed as hair loss at 0.5 to 5 mg/kg, sc qd for 18 days; assay type: organism-based; parameters: dose 0.5-5 mg/kg, route subcutaneous; conditions: in vivo, 432 h; how it was run: as §2
Mus musculus [11] = test: Toxicity in VEGFA-stimulated mouse highly metastatic LLC cells xenografted C57BL/6 mouse assessed as mortality at 0.5 to 5 mg/kg, sc qd for 18 days; assay type: organism-based; parameters: dose 0.5-5 mg/kg, route subcutaneous; conditions: in vivo, 432 h; how it was run: as §2
[12] = test system: Lewis lung carcinoma cell line; test: Antiangiogenic activity against VEGFA-stimulated mouse highly metastatic LLC cells xenografted in C57BL/6 mouse assessed as reduction of vessel formation at 5 mg/kg, sc qd for 7 days relative to control; assay type: functional; parameters: scale not given: the % may be the effect or the level left; conditions: route subcutaneous
How it was run: (§4)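 VEGF-A-hm LLC cells (5 × 10^5 in 50 μL) were inoculated intradermally into the back skin of mice. Compound was given sc at 0.5 or 5 mg/kg/day for 7 days, starting day 3 after inoculation. Mice were killed on day 10 and the inoculated skin separated from underlying tissue. Only vessels directly supplying the tumour were counted under a dissecting microscope; reduction is versus untreated control.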

HUVEC [13] = test: Down regulation of VEGF-A expression in HUVEC at 5 to 20 uM after 24 hrs by Western blot analysis; assay type: functional, cell-based; conditions: Homo sapiens
HUVEC [14] = test: Down regulation of VEGF-A expression in VEGFA-stimulated HUVEC at 5 to 20 uM after 24 hrs by Western blot analysis; assay type: functional, cell-based; conditions: Homo sapiens
Mus musculus [15] = test: Toxicity in VEGFA-stimulated mouse highly metastatic LLC cells xenografted C57BL/6 mouse assessed as hair loss at 0.5 to 5 mg/kg, sc qd for 7 days; assay type: organism-based; parameters: dose 0.5-5 mg/kg, route subcutaneous; conditions: in vivo, 168 h
[16] = test system: Lewis lung carcinoma cell line; test: Antitumor activity against VEGFA-stimulated mouse highly metastatic LLC cells xenografted in C57BL/6 mouse assessed as reduction of tumor weight at 5 mg/kg, […] relative to control; assay type: functional; parameters: scale not given: the % may be the effect or the level left; conditions: route subcutaneous
[17] = test system: Lewis lung carcinoma cell line; test: Antitumor activity against VEGFA-stimulated mouse highly metastatic LLC cells xenografted in C57BL/6 mouse assessed as reduction of tumor weight at 0.5 mg/kg, […] relative to control; assay type: functional; parameters: scale not given: the % may be the effect or the level left; conditions: route subcutaneous
[18] = test system: Lewis lung carcinoma cell line; test: Antiangiogenic activity against VEGFA-stimulated mouse highly metastatic LLC cells xenografted in C57BL/6 mouse assessed as reduction of vessel formation at 0.5 mg/kg, sc qd for 7 days relative to control; assay type: functional; parameters: scale not given: the % may be the effect or the level left; conditions: route subcutaneous; how it was run: as §4
[19] = target: T1, MAP kinase p38 (Homo sapiens) (UniProt O15264+Q15759+Q16539+P53778); test: Increase of VEGFA-stimulated p38 phosphorylation in HUVEC by Western blot analysis; assay type: protein assay; how it was run: as §3
[20] = test system: Lewis lung carcinoma cell line; test: Antitumor activity against VEGFA-stimulated mouse highly metastatic LLC cells xenografted in C57BL/6 mouse assessed as tumor growth inhibition at 5 mg/kg, […] relative to control; assay type: functional; conditions: sc, 432 h, route subcutaneous, read-out: TGI
[21] = target: Mitogen-activated protein kinase; ERK1/ERK2 (Homo sapiens) (UniProt P27361+P28482); test: Inhibition of VEGFA-stimulated ERK1/2 phosphorylation in HUVEC by Western blot analysis; assay type: protein assay; how it was run: as §3
Mitogen-activated protein kinase; ERK1/ERK2 (Homo sapiens), sequence (P27361 whole entry, looked up): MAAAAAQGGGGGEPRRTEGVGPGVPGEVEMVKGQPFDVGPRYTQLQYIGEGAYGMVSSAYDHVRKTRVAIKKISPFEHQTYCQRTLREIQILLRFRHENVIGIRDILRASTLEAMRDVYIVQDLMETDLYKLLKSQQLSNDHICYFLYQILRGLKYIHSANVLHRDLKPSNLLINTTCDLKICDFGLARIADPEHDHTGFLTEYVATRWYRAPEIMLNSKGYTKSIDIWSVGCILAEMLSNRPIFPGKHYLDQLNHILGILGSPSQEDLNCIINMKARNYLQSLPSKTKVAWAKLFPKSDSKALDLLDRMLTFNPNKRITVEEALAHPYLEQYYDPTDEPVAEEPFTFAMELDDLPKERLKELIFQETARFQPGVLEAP
Mitogen-activated protein kinase; ERK1/ERK2 (Homo sapiens), sequence (P28482 whole entry, looked up): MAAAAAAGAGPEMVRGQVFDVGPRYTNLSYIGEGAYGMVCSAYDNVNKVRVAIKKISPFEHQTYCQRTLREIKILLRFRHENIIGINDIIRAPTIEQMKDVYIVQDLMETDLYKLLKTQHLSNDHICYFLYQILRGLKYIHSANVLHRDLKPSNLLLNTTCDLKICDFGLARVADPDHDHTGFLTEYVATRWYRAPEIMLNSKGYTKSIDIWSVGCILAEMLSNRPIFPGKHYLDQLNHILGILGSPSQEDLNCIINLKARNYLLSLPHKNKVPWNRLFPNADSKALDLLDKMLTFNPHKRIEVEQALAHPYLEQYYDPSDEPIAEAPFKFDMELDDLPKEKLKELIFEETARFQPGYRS

HUVEC [22] = test: Down regulation of VEGFA-stimulated VEGF-A expression in HUVEC at 5 to 20 uM after 24 hrs by Western blot analysis in presence of p38 inhibitor SB203580; assay type: functional, cell-based; conditions: Homo sapiens
[23] = target: T1, MAP kinase p38 (Homo sapiens); test: Increase of VEGFA-stimulated p38 phosphorylation in HUVEC by Western blot analysis in presence of p38 inhibitor SB203580; assay type: protein assay
How it was run: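 VEGF-A-HUVECs were pretreated 30 min with SB203580 before the compound was added. Lysates with phosphatase inhibitors (10 μg/lane) were separated by 10% SDS-PAGE and immunoblotted (1:1000) for phospho-p38 and total p38, detected by HRP-ECL.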

HUVEC [24] = test: Inhibition of VEGFA-stimulated VEGF production in HUVEC at 5 to 20 uM after 24 hrs by enzyme immunoassay; assay type: functional, cell-based; conditions: Homo sapiens
HUVEC [25] = test: Antiangiogenic activity against VEGFA-stimulated capillary differentiation in HUVEC after 18 hrs by matrigel assay; assay type: functional, cell-based; conditions: Homo sapiens
How it was run: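 VEGF-A-HUVECs (HUVECs stably transfected with pcDNA3.1 carrying mouse VEGF-A164, G418-selected) were plated at 1 × 10^5 cells on polymerised growth factor-reduced Matrigel (5 mg/mL) with 5, 10 or 20 μM. They were incubated 18 h at 37 °C, 5% CO2, then washed, fixed and photographed (100×). Tube area per random field was quantified by image analysis. Three experiments in triplicate; IC50 read from the dose curve.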

Mus musculus [26] = test: Toxicity in VEGFA-stimulated mouse highly metastatic LLC cells xenografted C57BL/6 mouse assessed as mortality at 0.5 to 5 mg/kg, sc qd for 7 days; assay type: organism-based; parameters: dose 0.5-5 mg/kg, route subcutaneous; conditions: in vivo, 168 h
Mus musculus [27] = test: Toxicity in VEGFA-stimulated mouse highly metastatic LLC cells xenografted C57BL/6 mouse assessed as lethargy at 0.5 to 5 mg/kg, sc qd for 7 days; assay type: organism-based; parameters: dose 0.5-5 mg/kg, route subcutaneous; conditions: in vivo, 168 h
HUVEC [28] = test: Down regulation of VEGFR2 expression in HUVEC at 5 to 20 uM after 24 hrs by Western blot analysis; assay type: functional, cell-based; conditions: Homo sapiens
Mus musculus [29] = test: Toxicity in VEGFA-stimulated mouse highly metastatic LLC cells xenografted C57BL/6 mouse assessed as lethargy at 0.5 to 5 mg/kg, sc qd for 18 days; assay type: organism-based; parameters: dose 0.5-5 mg/kg, route subcutaneous; conditions: in vivo, 432 h; how it was run: as §2
[30] = Cytotoxicity against HUVEC assessed as cell viability at 5 uM after 48 hrs by MTT assay relative to control; assay type: cell-based; conditions: human, HUVEC cells; read-out: Activity; how it was run: as §1
[31] = Cytotoxicity against HUVEC assessed as cell viability at 1 uM after 48 hrs by MTT assay relative to control; assay type: cell-based; conditions: human, HUVEC cells; read-out: Activity; how it was run: as §1
[32] = Cytotoxicity against HUVEC assessed as cell viability at 20 uM after 48 hrs by MTT assay relative to control; assay type: cell-based; conditions: human, HUVEC cells; read-out: Activity; how it was run: as §1
HUVEC [33] = test: Inhibition of VEGFA-stimulated PGE2 production in HUVEC at 5 to 20 uM after 24 hrs by ELISA; assay type: functional, cell-based; conditions: Homo sapiens
HUVEC [34] = test: Down regulation of VEGFA-stimulated COX2 expression in HUVEC at 5 to 20 uM after 24 hrs by Western blot analysis in presence of p38 inhibitor SB203580; assay type: functional, cell-based; conditions: Homo sapiens

With `CC[C@H](C)[C@H](NC(=O)CN)C(=O)NCC(=O)N[C@@H](C)C(=O)N[C@H](C(=O)N[C@@H](CC(C)C)C(=O)N[C@@H](CCCCN)C(=O)N[C@H](C(=O)N[C@@H](CC(C)C)C(=O)N[C@H](C(=O)N[C@H](C(=O)NCC(=O)N[C@@H](CC(C)C)C(=O)N1CCC[C@H]1C(=O)N[C@@H](C)C(=O)N[C@@H](CC(C)C)C(=O)N[C@H](C(=O)N[C@@H](CO)C(=O)N[C@@H](Cc1c[nH]c2ccccc12)C(=O)N[C@H](C(=O)N[C@@H](CCCCN)C(=O)N[C@@H](CCCNC(=N)N)C(=O)N[C@@H](CCCCN)C(=O)N[C@@H](CCCNC(=N)N)C(=O)N[C@@H](CCC(N)=O)C(=O)N[C@@H](CCC(N)=O)C(N)=O)[C@@H](C)CC)[C@@H](C)CC)[C@@H](C)O)[C@@H](C)O)C(C)C)C(C)C` [MELITTIN] the viability at 48 h, 40 µM [1] was 96.5%, the Activity (Mus musculus [2]) was “Non-toxic” and the inhibition [3] was “Active”. For the same compound, the Activity (HUVEC [4]) was “inactive”, the viability at 48 h, 10 µM [5] was 99.4% and the inhibition in vivo at 0.5 mg/kg [6] was 25%. The Activity (HUVEC [7]) was “Active”, the Activity (HUVEC [8]) was “Active” and the pIC50 (HUVEC [9]) was 4.74. The inhibition (HUVEC [9]) was “Dose-dependent effect”, the Activity (Mus musculus [10]) was “Non-toxic” and the Activity (Mus musculus [11]) was “Non-toxic”. The Activity [12] was 59%, the Activity (HUVEC [13]) was “inactive” and the Activity (HUVEC [14]) was “Active”. The Activity (Mus musculus [15]) was “Non-toxic”, the Activity [16] was 91% and the Activity [17] was 60%. The Activity [18] was 52%, the Activity [19] was “Dose-dependent effect” and the inhibition in vivo at 5 mg/kg [20] was 57%. For the same compound, the inhibition [21] was “Dose-dependent effect”, the Activity (HUVEC [22]) was “inactive” and the Activity [23] was “inactive”. For the same compound, the inhibition (HUVEC [24]) was “Active”, the pIC50 (HUVEC [25]) was 4.89 and the inhibition (HUVEC [25]) was “Dose-dependent effect”. For the same compound, the Activity (Mus musculus [26]) was “Non-toxic”, the Activity (Mus musculus [27]) was “Non-toxic” and the Activity (HUVEC [28]) was “inactive”. For the same compound, the Activity (Mus musculus [29]) was “Non-toxic”, the viability at 48 h, 5 µM [30] was 98.9% and the viability at 48 h, 1 µM [31] was 104%. The viability at 48 h, 20 µM [32] was 98.5%, the inhibition (HUVEC [33]) was “Active” and the Activity (HUVEC [34]) was “inactive”.
For `CS(=O)(=O)Nc1ccc([N+](=O)[O-])cc1OC1CCCCC1` [NS-398], the inhibition (HUVEC [9]) was “Active”, the Activity [12] was 22% and the inhibition in vivo at 5 mg/kg [20] was 42%. For the same compound, the inhibition (HUVEC [25]) was “Active”.
